The source of these data is ChEMBL document CHEMBL4811229, “Leveraging Peptaibol Biosynthetic Promiscuity for Next-Generation Antiplasmodial Therapeutics” (J Nat Prod, 2021).

Where a SMILES comes first, the peptide text is derived from it. [ ]: non-standard residue; d: D form. The star is where a group is joined. X1 = CC(C)C[C@@H](C[N+]1=C2CCCN2CCC1)N*; Leu(ol) = CC(C)C[C@H](N)CO; dIva = CC[C@@](C)(N)C(=O)O; Pip = O=C(O)[C@@H]1CCCCN1; Iva = CC[C@](C)(N)C(=O)O; Aib = CC(C)(N)C(=O)O; βAla = NCCC(=O)O

Data set [1] can be described thus: Selectivity index, ratio of EC50 for human HepG2 cells to EC50 for antiplasmodial activity against multidrug-resistant Plasmodium falciparum Dd2 infected in human A-positive erythrocytes. Format: toxicity, cell-based. To be noted: read-out: Ratio EC50.
The subject of a further data set is Plasmodium falciparum. In words: Antiplasmodial activity against multidrug-resistant Plasmodium falciparum Dd2 infected in human A-positive erythrocytes assessed as reduction in parasitemia incubated for 72 hrs by fluorescence-based SYBR-Green-1 assay. Type of data set: functional, organism-based. To be noted: Dd2, Erythrocyte.
The subject of a further data set is HepG2. In words: Cytotoxicity against human HepG2 cells assessed as decrease in cell viability measured after 48 hrs by MTS assay. Format: cell-based. To be noted: HepG2, 48 h. In short, it runs like this: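 After 48 h at 37 °C and 5% CO2, MTS was added for 4 h and absorbance read at 490 nm. Values were normalized to Triton X-100-lysed wells (0% growth) and untreated wells. EC50 is the mean of triplicate experiments.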

In general, EC50 refers to the concentration that produces a half-maximal response. On to `CC(=O)NC(C)(C)C(=O)N[C@@H](C)C(=O)N[C@@H](C)C(=O)N[C@@H](C)C(=O)NC(C)(C)C(=O)NC(C)(C)C(=O)N[C@@H](CCC(N)=O)C(=O)NC(C)(C)C(=O)N[C@@H](CC(C)C)C(=O)NC(C)(C)C(=O)NCC(=O)N[C@@H](CC(C)C)C(=O)NC(C)(C)C(=O)N1CCC[C@H]1C(=O)N[C@H](C(=O)NC(C)(C)C(=O)NC(C)(C)C(=O)N[C@@H](CCC(N)=O)C(=O)N[C@@H](CCC(N)=O)C(=O)N[C@H](CO)Cc1ccccc1)C(C)C` (HELM PEPTIDE1{[ac].[Aib].A.A.A.[Aib].[Aib].Q.[Aib].L.[Aib].G.L.[Aib].P.V.[Aib].[Aib].Q.Q.[OC[C@H](Cc1ccccc1)N[*:1]]}$$$$V2.0), for which, in data set [1], the selectivity ratio was found to be 18. Further, the EC50 worked out at 320 nM in the data set on Plasmodium falciparum and 5770 nM in the data set on HepG2.
`CCCCCCCC(=O)NC(C)(C)C(=O)NCC(=O)N[C@@H](CC(C)C)C(=O)NC(C)(C)C(=O)NCC(=O)NCC(=O)N[C@@H](CC(C)C)C(=O)NC(C)(C)C(=O)NCC(=O)N[C@@H](CC(C)C)C(=O)N[C@H](CO)CC(C)C` (HELM PEPTIDE1{[CCCCCCCC(=O)[*:2]].[Aib].G.L.[Aib].G.G.L.[Aib].G.L.[CC(C)C[C@@H](CO)N[*:1]]}$$$$V2.0): the selectivity ratio in data set [1] was over 11.
Turning to `CC[C@](C)(NC(=O)[C@H](CC(C)C)NC(=O)[C@H](C)NC(=O)C(C)(C)NC(=O)[C@@H]1CCCCN1C(=O)C(C)(C)NC(=O)C(C)(C)NC(=O)CNC(=O)CCNC(=O)[C@H](CC(C)C)NC(=O)C(C)(C)NC(=O)C(C)(C)NC(=O)[C@@H]1CCCCN1C(=O)C(C)(C)NC(=O)[C@@H]1CCCCN1C(C)=O)C(=O)N[C@@H](CC(C)C)C[N+]1=C2CCCN2CCC1` (Ac-[Pip][Aib][Pip][Aib][Aib]L[βAla]G[Aib][Aib][Pip][Aib]AL[Iva]-X1), the selectivity ratio in data set [1] was over 64. For the same compound, the EC50 in the data set with Plasmodium falciparum was 390 nM; in the data set with HepG2, over 25000 nM.
For `CC[C@H](C)[C@H](NC(=O)[C@H](CO)NC(=O)[C@@H]1CCCN1C(=O)C(C)(C)NC(=O)[C@H](CC(C)C)NC(=O)[C@H](CCC(N)=O)NC(=O)C(C)(C)NC(C)=O)C(=O)NC(C)(C)C(=O)N1CCC[C@H]1C(=O)NC(C)(C)C(=O)N[C@@H](CC(C)C)C(=O)NC(C)(C)C(=O)N1CCC[C@H]1C(=O)N[C@H](CO)CC(C)C` (HELM PEPTIDE1{[ac].[Aib].Q.L.[Aib].P.S.I.[Aib].P.[Aib].L.[Aib].P.[CC(C)C[C@@H](CO)N[*:1]]}$$$$V2.0), the selectivity ratio in data set [1] was over 14.
Take `CC[C@H](C)[C@H](NC(=O)[C@H](CO)NC(=O)[C@@H]1CCCN1C(=O)C(C)(C)NC(=O)[C@H](CC(C)C)NC(=O)[C@H](CC(N)=O)NC(=O)[C@@](C)(CC)NC(C)=O)C(=O)NC(C)(C)C(=O)N1CCC[C@H]1C(=O)NC(C)(C)C(=O)N[C@@H](CC(C)C)C(=O)NC(C)(C)C(=O)N1CCC[C@H]1C(=O)N[C@H](CO)CC(C)C` (HELM PEPTIDE1{[ac].[CC[C@@](C)(N[*:1])C(=O)[*:2]].N.L.[Aib].P.S.I.[Aib].P.[Aib].L.[Aib].P.[CC(C)C[C@@H](CO)N[*:1]]}$$$$V2.0): the selectivity ratio in data set [1] is over 43.
Consider `CC[C@H](C)[C@H](NC(=O)[C@H](CO)NC(=O)[C@@H]1CCCN1C(=O)C(C)(C)NC(=O)[C@H](CC(C)C)NC(=O)[C@H](CC(N)=O)NC(=O)C(C)(C)NC(C)=O)C(=O)NC(C)(C)C(=O)N1CCC[C@H]1C(=O)NC(C)(C)C(=O)N[C@@H](CC(C)C)C(=O)NC(C)(C)C(=O)N1CCC[C@H]1C(=O)N[C@H](CO)CC(C)C` (HELM PEPTIDE1{[ac].[Aib].N.L.[Aib].P.S.I.[Aib].P.[Aib].L.[Aib].P.[CC(C)C[C@@H](CO)N[*:1]]}$$$$V2.0), for which, in data set [1], the selectivity ratio was over 40. The EC50 in the data set with Plasmodium falciparum is 630 nM; in the data set on HepG2, over 25000 nM.
For the compound `CC[C@H](C)[C@H](NC(=O)[C@H](CC(C)C)NC(=O)[C@H](CCC(N)=O)NC(=O)[C@@](C)(CC)NC(C)=O)C(=O)NC(C)(C)C(=O)N1CCC[C@H]1C(=O)N[C@](C)(CC)C(=O)N[C@@H](CC(C)C)C(=O)NC(C)(C)C(=O)N1CCC[C@H]1C(=O)N[C@H](CO)CC(C)C` (Ac-[dIva]QLI[Aib]P[dIva]L[Aib]P[Leu(ol)]), in data set [1], the selectivity ratio is over 250.
On to `CC[C@H](C)[C@H](NC(=O)[C@H](CO)NC(=O)[C@@H]1CCCN1C(=O)C(C)(C)NC(=O)[C@H](CC(C)C)NC(=O)[C@H](CC(N)=O)NC(=O)C(C)(C)NC(C)=O)C(=O)NC(C)(C)C(=O)N1CCC[C@H]1C(=O)NC(C)(C)C(=O)N[C@@H](CC(C)C)C(=O)N[C@](C)(CC)C(=O)N1CCC[C@H]1C(=O)N[C@H](CO)CC(C)C`, for which, in data set [1], the selectivity ratio was over 48. Also, the results for the EC50 in the data set with Plasmodium falciparum and with HepG2 were 520 nM and over 25000 nM, respectively.
Consider `CCCCCCCC(=O)NC(C)(C)C(=O)NCC(=O)N[C@@H](CC(C)C)C(=O)NC(C)(C)C(=O)NCC(=O)NCC(=O)N[C@H](C(=O)NC(C)(C)C(=O)NCC(=O)N[C@H](C(=O)N[C@H](CO)CC(C)C)[C@@H](C)CC)C(C)C`, for which the selectivity ratio in data set [1] was over 8.
`CC[C@@](C)(NC(=O)[C@H](CC(C)C)NC(=O)C(C)(C)NC(=O)[C@@H]1CCCN1C(=O)C(C)(C)NC(=O)[C@@H](NC(=O)[C@H](C)NC(=O)[C@@H]1CCCN1C(=O)C(C)(C)NC(=O)[C@H](CC(C)C)NC(=O)[C@H](CCC(N)=O)NC(=O)C(C)(C)NC(C)=O)C(C)C)C(=O)N1CCC[C@H]1C(=O)N[C@H](CO)CC(C)C`: the selectivity ratio in data set [1] is over 19. Besides, the EC50 is 1320 nM in the data set on Plasmodium falciparum and over 25000 nM in the data set on HepG2.
For the compound `CCCCCCCC(=O)NC(C)(C)C(=O)NCC(=O)N[C@@H](CC(C)C)C(=O)NC(C)(C)C(=O)NCC(=O)NCC(=O)N[C@H](C(=O)NC(C)(C)C(=O)NCC(=O)N[C@@H](CC(C)C)C(=O)N[C@H](CO)CC(C)C)C(C)C` (HELM PEPTIDE1{[CCCCCCCC(=O)[*:2]].[Aib].G.L.[Aib].G.G.V.[Aib].G.L.[CC(C)C[C@@H](CO)N[*:1]]}$$$$V2.0), the selectivity ratio in data set [1] was over 28.
Take `CC(=O)NC(C)(C)C(=O)N[C@@H](CC(N)=O)C(=O)N[C@@H](CC(C)C)C(=O)NC(C)(C)C(=O)N1CCC[C@H]1C(=O)N[C@@H](CO)C(=O)N[C@H](C(=O)NC(C)(C)C(=O)N1CCC[C@H]1C(=O)NC(C)(C)C(=O)N[C@@H](CC(C)C)C(=O)NC(C)(C)C(=O)N1CCC[C@H]1C(=O)N[C@H](CO)CC(C)C)C(C)C` (HELM PEPTIDE1{[ac].[Aib].N.L.[Aib].P.S.V.[Aib].P.[Aib].L.[Aib].P.[CC(C)C[C@@H](CO)N[*:1]]}$$$$V2.0): the selectivity ratio in data set [1] was over 35. The half-maximal effective concentration (EC50) in the data set on Plasmodium falciparum is 710 nM; in the data set with HepG2, over 25000 nM.
As to `CC[C@H](C)[C@H](NC(=O)[C@H](C)NC(=O)[C@@H]1CCCN1C(=O)C(C)(C)NC(=O)[C@H](CC(C)C)NC(=O)[C@H](CCC(N)=O)NC(=O)C(C)(C)NC(C)=O)C(=O)NC(C)(C)C(=O)N1CCC[C@H]1C(=O)NC(C)(C)C(=O)N[C@@H](CC(C)C)C(=O)NC(C)(C)C(=O)N1CCC[C@H]1C(=O)N[C@H](CO)CC(C)C` (HELM PEPTIDE1{[ac].[Aib].Q.L.[Aib].P.A.I.[Aib].P.[Aib].L.[Aib].P.[CC(C)C[C@@H](CO)N[*:1]]}$$$$V2.0), the selectivity ratio in data set [1] was over 86.
Still for that read-out and setting: to `CC[C@@](C)(NC(C)=O)C(=O)N[C@@H](CC(N)=O)C(=O)N[C@@H](CC(C)C)C(=O)NC(C)(C)C(=O)N1CCC[C@H]1C(=O)N[C@@H](CO)C(=O)N[C@H](C(=O)NC(C)(C)C(=O)N1CCC[C@H]1C(=O)NC(C)(C)C(=O)N[C@@H](CC(C)C)C(=O)NC(C)(C)C(=O)N1CCC[C@H]1C(=O)N[C@H](CO)CC(C)C)C(C)C` (HELM PEPTIDE1{[ac].[CC[C@@](C)(N[*:1])C(=O)[*:2]].N.L.[Aib].P.S.V.[Aib].P.[Aib].L.[Aib].P.[CC(C)C[C@@H](CO)N[*:1]]}$$$$V2.0) belongs over 40.
Consider `CCCCCCCC(=O)NC(C)(C)C(=O)NCC(=O)N[C@@H](CC(C)C)C(=O)NC(C)(C)C(=O)NCC(=O)NCC(=O)N[C@H](C(=O)NC(C)(C)C(=O)NCC(=O)N[C@H](C(=O)N[C@H](CO)CC(C)C)C(C)C)C(C)C`, for which the selectivity ratio in data set [1] was over 10.
Same read-out and setting: to `CC[C@H](C)[C@H](NC(=O)[C@H](C)NC(=O)[C@@H]1CCCN1C(=O)C(C)(C)NC(=O)[C@H](CC(C)C)NC(=O)[C@H](CCC(N)=O)NC(=O)[C@@](C)(CC)NC(C)=O)C(=O)NC(C)(C)C(=O)N1CCC[C@H]1C(=O)NC(C)(C)C(=O)N[C@@H](CC(C)C)C(=O)NC(C)(C)C(=O)N1CCC[C@H]1C(=O)N[C@H](CO)CC(C)C` (HELM PEPTIDE1{[ac].[CC[C@@](C)(N[*:1])C(=O)[*:2]].Q.L.[Aib].P.A.I.[Aib].P.[Aib].L.[Aib].P.[CC(C)C[C@@H](CO)N[*:1]]}$$$$V2.0) belongs over 78.
For `CC[C@H](C)[C@H](NC(=O)[C@H](C)NC(=O)[C@@H]1CCCN1C(=O)C(C)(C)NC(=O)[C@H](CC(C)C)NC(=O)[C@H](CC(N)=O)NC(=O)[C@@](C)(CC)NC(C)=O)C(=O)NC(C)(C)C(=O)N1CCC[C@H]1C(=O)N[C@](C)(CC)C(=O)N[C@@H](CC(C)C)C(=O)NC(C)(C)C(=O)N1CCC[C@H]1C(=O)N[C@H](CO)CC(C)C` (Ac-[dIva]NL[Aib]PAI[Aib]P[dIva]L[Aib]P[Leu(ol)]), in data set [1], the selectivity ratio is over 40.
For the compound `CC[C@H](C)[C@H](NC(=O)[C@H](CO)NC(=O)[C@@H]1CCCN1C(=O)C(C)(C)NC(=O)[C@H](CC(C)C)NC(=O)[C@H](CC(N)=O)NC(=O)[C@@](C)(CC)NC(C)=O)C(=O)NC(C)(C)C(=O)N1CCC[C@H]1C(=O)N[C@](C)(CC)C(=O)N[C@@H](CC(C)C)C(=O)NC(C)(C)C(=O)N1CCC[C@H]1C(=O)N[C@H](CO)CC(C)C` (Ac-[dIva]NL[Aib]PSI[Aib]P[dIva]L[Aib]P[Leu(ol)]), in data set [1], the selectivity ratio is over 48.
As for `CC[C@H](C)[C@H](NC(=O)[C@H](C)NC(=O)[C@@H]1CCCN1C(=O)C(C)(C)NC(=O)[C@H](CC(C)C)NC(=O)[C@H](CCC(N)=O)NC(=O)[C@@](C)(CC)NC(C)=O)C(=O)NC(C)(C)C(=O)N1CCC[C@H]1C(=O)N[C@](C)(CC)C(=O)N[C@@H](CC(C)C)C(=O)NC(C)(C)C(=O)N1CCC[C@H]1C(=O)N[C@H](CO)CC(C)C` (Ac-[dIva]QL[Aib]PAI[Aib]P[dIva]L[Aib]P[Leu(ol)]), the selectivity ratio in data set [1] is over 76. Also, the EC50 with HepG2 is over 25000 nM.
